# Experimental data as given in PMC8994735 (Targeted Oncology, 2021).
# Where two headings read alike, the source gives them in different places.
# System: East Asian patients with advanced nonhematologic malignancies
# Format: in vivo, human
# Method in brief: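 AEs were graded by NCI CTCAE v4.03 in all patients receiving ≥ 1 oral dose, given once daily or once weekly in 28-day cycles for up to 12 months. Follow-up lasted 30 days after the last dose. Entry required ECOG 0–1, fasting glucose ≤ 130 mg/dL and triglycerides ≤ 300 mg/dL. Summaries were descriptive.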
# [1] = QD dose escalation 2 mg (n = 3)
# [2] = QD dose escalation 3 mg (n = 6)
# [3] = QD dose escalation 4 mg (n = 7)
# [4] = QD dose escalation + expansion 3 mg (n = 12)
smiles,measurement,setting,value
CC(C)n1nc(-c2ccc3oc(N)nc3c2)c2c(N)ncnc21 [sapanisertib],Tolerability,"East Asian patients, QD and QW",generally well-tolerated
same,AE decreased appetite,QD arm,50%
same,AE nausea,QD arm,50%
same,Treatment-related AE decreased appetite,QD arm,45%
same,Treatment-related AE nausea,QD arm,50%
same,Discontinued treatment due to AEs,"QD arm (myocardial infarction, diarrhea and gastrointestinal inflammation, rash maculo-papular)",three
same,AEs resulting in discontinuation,[1],1 (33) n (%)
same,AEs resulting in dose interruption,[1],1 (33) n (%)
same,AEs resulting in dose reduction,[1],0 n (%)
same,Any AE,[1],3 (100) n (%)
same,Any grade ≥ 3 AE,[1],1 (33) n (%)
same,On-study deaths,[1],0 n (%)
same,SAEs,[1],0 n (%)
same,Treatment-related AE,[1],3 (100) n (%)
same,Treatment-related SAEs,[1],0 n (%)
same,Treatment-related grade ≥ 3 AE,[1],1 (33) n (%)
same,AEs resulting in discontinuation,[2],0 n (%)
same,AEs resulting in dose interruption,[2],5 (83) n (%)
same,AEs resulting in dose reduction,[2],0 n (%)
same,Any AE,[2],6 (100) n (%)
same,Any grade ≥ 3 AE,[2],2 (33) n (%)
same,On-study deaths,[2],0 n (%)
same,SAEs,[2],2 (33) n (%)
same,Treatment-related AE,[2],6 (100) n (%)
same,Treatment-related SAEs,[2],0 n (%)
same,Treatment-related grade ≥ 3 AE,[2],0 n (%)
same,AEs resulting in discontinuation,[3],2 (29) n (%)
same,AEs resulting in dose interruption,[3],6 (86) n (%)
same,AEs resulting in dose reduction,[3],3 (43) n (%)
same,Any AE,[3],7 (100) n (%)
same,Any grade ≥ 3 AE,[3],6 (86) n (%)
same,On-study deaths,[3],0 n (%)
same,SAEs,[3],3 (43) n (%)
same,Treatment-related AE,[3],7 (100) n (%)
same,Treatment-related SAEs,[3],2 (29) n (%)
same,Treatment-related grade ≥ 3 AE,[3],6 (86) n (%)
same,AEs resulting in discontinuation,[4],0 n (%)
same,AEs resulting in dose interruption,[4],8 (67) n (%)
same,AEs resulting in dose reduction,[4],1 (8) n (%)
same,Any AE,[4],12 (100) n (%)
same,Any grade ≥ 3 AE,[4],7 (58) n (%)
same,On-study deaths,[4],0 n (%)
same,SAEs,[4],3 (25) n (%)
same,Treatment-related AE,[4],12 (100) n (%)
same,Treatment-related SAEs,[4],0 n (%)
same,Treatment-related grade ≥ 3 AE,[4],3 (25) n (%)
same,AEs resulting in discontinuation,QD dose expansion 3 mg (n = 6),0 n (%)
same,AEs resulting in dose interruption,QD dose expansion 3 mg (n = 6),3 (50) n (%)
same,AEs resulting in dose reduction,QD dose expansion 3 mg (n = 6),1 (17) n (%)
same,Any AE,QD dose expansion 3 mg (n = 6),6 (100) n (%)
same,Any grade ≥ 3 AE,QD dose expansion 3 mg (n = 6),5 (83) n (%)
same,On-study deaths,QD dose expansion 3 mg (n = 6),0 n (%)
same,SAEs,QD dose expansion 3 mg (n = 6),1 (17) n (%)
same,Treatment-related AE,QD dose expansion 3 mg (n = 6),6 (100) n (%)
same,Treatment-related SAEs,QD dose expansion 3 mg (n = 6),0 n (%)
same,Treatment-related grade ≥ 3 AE,QD dose expansion 3 mg (n = 6),3 (50) n (%)
same,AE by preferred term: Abdominal pain,QD dosing n = 22,3 (14) n (%)
same,AE by preferred term: Alanine aminotransferase increased,QD dosing n = 22,4 (18) n (%)
same,AE by preferred term: Anemia,QD dosing n = 22,5 (23) n (%)
same,AE by preferred term: Aspartate aminotransferase increased,QD dosing n = 22,6 (27) n (%)
same,AE by preferred term: Constipation,QD dosing n = 22,4 (18) n (%)
same,AE by preferred term: Decreased appetite,QD dosing n = 22,11 (50) n (%)
same,AE by preferred term: Diarrhea,QD dosing n = 22,2 (9) n (%)
same,AE by preferred term: Erythema,QD dosing n = 22,2 (9) n (%)
same,AE by preferred term: Erythema multiforme,QD dosing n = 22,2 (9) n (%)
same,AE by preferred term: Fatigue,QD dosing n = 22,7 (32) n (%)
same,AE by preferred term: Gamma-glutamyltransferase increased,QD dosing n = 22,2 (9) n (%)
same,AE by preferred term: Gastrointestinal inflammation,QD dosing n = 22,2 (9) n (%)
same,AE by preferred term: Headache,QD dosing n = 22,2 (9) n (%)
same,AE by preferred term: Hyperglycemia,QD dosing n = 22,9 (41) n (%)
same,AE by preferred term: Hypokalemia,QD dosing n = 22,3 (14) n (%)
same,AE by preferred term: Lymphocyte count decreased,QD dosing n = 22,4 (18) n (%)
same,AE by preferred term: Nausea,QD dosing n = 22,11 (50) n (%)
same,AE by preferred term: Neutrophil count decreased,QD dosing n = 22,2 (9) n (%)
same,AE by preferred term: Platelet count decreased,QD dosing n = 22,6 (27) n (%)
same,AE by preferred term: Pruritus,QD dosing n = 22,2 (9) n (%)
same,AE by preferred term: Pyrexia,QD dosing n = 22,4 (18) n (%)
same,AE by preferred term: Rash erythematous,QD dosing n = 22,2 (9) n (%)
same,AE by preferred term: Rash maculo-papular,QD dosing n = 22,5 (23) n (%)
same,AE by preferred term: Rash pustular,QD dosing n = 22,2 (9) n (%)
same,AE by preferred term: Stomatitis,QD dosing n = 22,14 (64) n (%)
same,AE by preferred term: Urticaria,QD dosing n = 22,3 (14) n (%)
same,AE by preferred term: Vomiting,QD dosing n = 22,5 (23) n (%)
same,AE by preferred term: Weight decreased,QD dosing n = 22,7 (32) n (%)
same,AE by preferred term: White blood cell count decreased,QD dosing n = 22,4 (18) n (%)
same,Grade ≥ 3 AE: Acute myocardial infarction,QD dosing n = 22,1 (5) n (%)
same,Grade ≥ 3 AE: Aspartate aminotransferase increased,QD dosing n = 22,1 (5) n (%)
same,Grade ≥ 3 AE: Blood creatine phosphokinase increased,QD dosing n = 22,1 (5) n (%)
same,Grade ≥ 3 AE: Decreased appetite,QD dosing n = 22,1 (5) n (%)
same,Grade ≥ 3 AE: Diarrhea,QD dosing n = 22,1 (5) n (%)
same,Grade ≥ 3 AE: Gamma-glutamyltransferase increased,QD dosing n = 22,1 (5) n (%)
same,Grade ≥ 3 AE: Gastrointestinal inflammation,QD dosing n = 22,1 (5) n (%)
same,Grade ≥ 3 AE: Genital herpes,QD dosing n = 22,1 (5) n (%)
same,Grade ≥ 3 AE: Gingivitis,QD dosing n = 22,1 (5) n (%)
same,Grade ≥ 3 AE: Jaundice cholestatic,QD dosing n = 22,1 (5) n (%)
same,Grade ≥ 3 AE: Lymphocyte count decreased,QD dosing n = 22,2 (9) n (%)
same,Grade ≥ 3 AE: Nausea,QD dosing n = 22,2 (9) n (%)
same,Grade ≥ 3 AE: Neutrophil count decreased,QD dosing n = 22,1 (5) n (%)
same,Grade ≥ 3 AE: Platelet count decreased,QD dosing n = 22,1 (5) n (%)
same,Grade ≥ 3 AE: Post herpetic neuralgia,QD dosing n = 22,1 (5) n (%)
same,Grade ≥ 3 AE: Pruritus,QD dosing n = 22,1 (5) n (%)
same,Grade ≥ 3 AE: Rash maculo-papular,QD dosing n = 22,2 (9) n (%)
same,Grade ≥ 3 AE: Rash pustular,QD dosing n = 22,1 (5) n (%)
same,Grade ≥ 3 AE: Renal impairment,QD dosing n = 22,1 (5) n (%)
same,Grade ≥ 3 AE: Sepsis,QD dosing n = 22,1 (5) n (%)
same,Grade ≥ 3 AE: Stomatitis,QD dosing n = 22,2 (9) n (%)
same,Grade ≥ 3 AE: Urticaria,QD dosing n = 22,1 (5) n (%)
same,Grade ≥ 3 AE: White blood cell count decreased,QD dosing n = 22,1 (5) n (%)
same,Patients with ≥ 1 grade 3 or higher AE,QD dosing n = 22,14 (64) n (%)
same,AEs resulting in discontinuation,QD total (n = 22),3 (14) n (%)
same,AEs resulting in dose interruption,QD total (n = 22),15 (68) n (%)
same,AEs resulting in dose reduction,QD total (n = 22),4 (18) n (%)
same,Any AE,QD total (n = 22),22 (100) n (%)
same,Any grade ≥ 3 AE,QD total (n = 22),14 (64) n (%)
same,On-study deaths,QD total (n = 22),0 n (%)
same,SAEs,QD total (n = 22),6 (27) n (%)
same,Treatment-related AE,QD total (n = 22),22 (100) n (%)
same,Treatment-related SAEs,QD total (n = 22),2 (9) n (%)
same,Treatment-related grade ≥ 3 AE,QD total (n = 22),10 (45) n (%)
same,AE alanine aminotransferase increased,QW arm,50%
same,AE aspartate aminotransferase increased,QW arm,50%
same,AE blood alkaline phosphatase increased,QW arm,67%
same,AE decreased appetite,QW arm,50%
same,AE hyperglycemia,QW arm,67%
same,AE nausea,QW arm,100%
same,AE stomatitis,QW arm,33%
same,AE weight decreased,QW arm,50%
